Measurements pooled from the literature.
Target: Maternal embryonic leucine zipper kinase (MELK, Homo sapiens, UniProt Q14680)

SMILES	assay	setting	endpoint	value
COc1ccc(COc2ccc(Cc3cnc(N)nc3N)cc2OC)cc1	cell-free assay	0.5 µM	remaining signal	102%
Nc1nc(Nc2ccccc2)sc1C(=O)c1c(F)cccc1F	enzyme activity, inhibitor	10 µM	remaining activity	47%
CC(C)(O)[C@H]1CC[C@H](Nc2ccc3ncc(-c4cccc(C(F)(F)F)c4)n3n2)CC1	enzyme activity, inhibitor	1 µM	remaining activity	86.3%
FC(F)c1nc2ccccc2n1-c1nc(N2CCOCC2)nc(N2CCOCC2)n1	enzyme activity, inhibitor	10 µM	remaining activity	91%
O=C1Nc2ccc(Cl)cc2C1=Cc1cc(Cl)c(O)c(Cl)c1	cell-free assay	0.5 µM	remaining signal	83.6%
C[C@@]1(Cc2ccc(C#N)cc2)C(=O)N(c2cc(Cl)cc(Cl)c2)c2ncc(C(=O)NC3(c4nc(C5CCC5)no4)CC3)n21	cell-free assay, competition with immobilised ligand	1 µM	remaining binding	89%
Cc1ccc(Nc2nccc(N(C)c3ccc4c(C)n(C)nc4c3)n2)cc1S(N)(=O)=O	enzyme activity, inhibitor	10 µM	inhibition	16%
C[C@@H](c1cccc(C#N)c1)n1cc(Cl)cc(C(N)=O)c1=N	cell-free assay, competition with immobilised ligand	1 µM	remaining binding	78%
O=[N+]([O-])c1cccc2[nH]c(CNc3nc(N4CCOCC4)nc4c3ncn4-c3ccsc3)nc12	binding, competition with immobilised ligand	10 µM	binding vs control	47%
CCS(=O)(=O)c1cc2cc(C[C@@](O)(CC(C)(C)c3ccc(F)cc3C(N)=O)C(F)(F)F)[nH]c2cn1	cell-free assay, competition with immobilised ligand	1 µM	remaining binding	100%
CNC(=O)c1cc(Oc2ccc(NC(=O)Nc3ccc(Cl)c(C(F)(F)F)c3)cc2)ccn1	enzyme activity, inhibitor	10 µM	inhibition	13%
COc1cc2ncnc(Nc3ccc(Oc4ccccc4)cc3C)c2cc1OC	enzyme activity, inhibitor	1 µM	inhibition	0%
CCCS(=O)(=O)Nc1ccc(F)c(C(=O)c2c[nH]c3ncc(-c4ccc(Cl)cc4)cc23)c1F	enzyme activity, inhibitor	1 µM	inhibition	< 10%
Cc1ccc(NC(=O)c2ccc(C)c(C(F)(F)F)c2)cc1C#Cc1nn(C2CCC(O)CC2)c2ncnc(N)c12 (centres unmarked)	cell-free assay	10 µM	remaining signal	23%
C[C@H](c1ccnc(Nc2nc3ccc(-c4cc(N(C)C)ncn4)cc3[nH]2)c1)N1CCN(C(=O)CC(F)(F)F)CC1	cell-free assay, competition with immobilised ligand	0.1 µM	remaining binding	100%
CCN(CC)CCNC(=O)c1c(C)[nH]c(/C=C2\C(=O)Nc3ccc(F)cc32)c1C	enzyme activity, inhibitor	0.3 µM	inhibition	53%

SMILES	assay	setting	endpoint	value
C#Cc1cccc(Nc2ncnc3cc(OCCOC)c(OCCOC)cc23)c1	cell-free assay	0.5 µM	remaining signal	88.6%
CC(C)(C)c1nc(-c2cccc(NS(=O)(=O)c3c(F)cccc3F)c2F)c(-c2ccnc(N)n2)s1	enzyme activity, inhibitor, radiometric	1 µM	remaining activity	27%
CCOC(=O)c1cc2cc(-c3cc(C(=O)NCc4ccc(C(=O)O)cc4)nn3C)ccc2[nH]1	cell-free assay, competition with immobilised ligand	0.1 µM	remaining binding	100%
CN1CC(Oc2cnc(C#N)cc2-c2ccn3nc(NC(=O)C4CC4)cc3c2)C1	enzyme activity, inhibitor	1 µM	inhibition	10%
FC(F)(F)Oc1cccc(-c2cnc3ccc(-c4ccncc4)nn23)c1	enzyme activity, inhibitor, radiometric	1 µM	activity vs control	84%
CO[C@@H](C)c1c(Nc2ccc([C@@H](N(C)C(=O)C3CCS(=O)(=O)CC3)C(F)(F)F)cc2)cnc2cc(Cl)nn12	cell-free assay, competition with immobilised ligand	1 µM	remaining binding	52%
COc1cc(/C=C/C(=O)CC(=O)/C=C/c2ccc(O)c(OC)c2)ccc1O	enzyme activity, inhibitor	1 µM	activity vs control	74%
Clc1ccc(Nc2nnc(Cc3ccncc3)c3ccccc23)cc1	cell-free assay	0.5 µM	remaining signal	83.7%
C[C@H](NC(=O)c1cnc2n1[C@](C)(Cc1ccc(C#N)cc1)C(=O)N2c1cc(Cl)c(F)c(Cl)c1)C(=O)NC1(c2ccccn2)CC1	cell-free assay, competition with immobilised ligand	1 µM	remaining binding	86%
COc1cc(Nc2cnc(C#N)c(O[C@H](C)CN(C)C)n2)ncc1-c1cnn(C)c1	enzyme activity, inhibitor, radiometric	10 µM	remaining activity	62%
N#CCCc1ccc2c(c1)-c1[nH]c3ccc([N+](=O)[O-])cc3c1CC(=O)N2	cell-free assay	0.5 µM	remaining signal	88.6%
COc1cc(Cl)c(C(=O)N[C@@H](CN[C@H]2CC[C@@H](N)CC2)Cc2ccc(C#N)cc2)cc1-c1ccc(CN[C@H](C)c2ccc(C)cc2)o1	enzyme activity, inhibitor	1 µM	remaining activity	98%
Cc1cc(NC(=O)c2cccc3cc(-c4cccc5[nH]nc(N)c45)ccc23)ccc1F	enzyme activity, inhibitor	0.1 µM	activity vs control	93%
Nc1nc(NC2CCCCC2)sc1C(=O)c1ccccc1	enzyme activity, inhibitor	10 µM	remaining activity	70%
CCC(=O)N[C@H]1CC[C@@H](C(=O)N(C)c2ccc(-c3nc4ccccc4o3)cc2)C1	cell-free assay, competition with immobilised ligand	1 µM	remaining binding	94%
O=C(Nc1cnn(-c2csc(C(=O)NC3COC3)c2)c1)Nc1c(F)cccc1Cl	enzyme activity, inhibitor	5 µM	remaining activity	61.4%
